Measurements reported in ChEMBL document CHEMBL1128448, “Synthesis and antifungal activity of new azole derivatives containing an N-acylmorpholine ring” (1995).
≈ marks a conversion by molar mass, not a printed value.

Legend:
Pichia kudriavzevii [1] = assay: Evaluation of In vitro antifungal activity against Candida krusei 70 by broth macro dilution method; type: functional
Outline: (§1)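 Yeast MIC and MFC by broth macrodilution per NCCLS M27-P in RPMI-1640 buffered with 0.165 M MOPS. Fluconazole in sterile water, other drugs in DMSO. C. parapsilosis ATCC 22019 is the reference strain in each run. MIC is the lowest concentration with turbidity ≤ the 80% inhibition standard. For MFC, 0.04 mL from clear tubes is plated on Sabouraud agar; MFC is the lowest concentration giving ≤1 colony.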

Aspergillus flavus = assay: In vitro evaluation of minimum inhibitory concentration against Aspergillus flavus 19; type: functional; conditions: Aspergillus flavus; read-out: MIC
Outline: (§2)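 Stocks are 800 μg/mL in 50% ethanol. Each plate gets 10 μL of inoculum at 10^5 cfu/mL. Incubation at 25 °C, 48 h for yeasts and 120 h for dermatophytes and molds. Organisms are ATCC strains or clinical isolates.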

Candida parapsilosis [2] = assay: In vitro evaluation of minimum inhibitory concentration against Candida parapsilosis 61; type: functional; conditions: Lodderomyces parapsilosis; read-out: MIC; outline: as §2
Cryptococcus neoformans [3] = assay: Evaluation of In vitro antifungal activity against Cryptococcus neoformans 87 by broth macro dilution method; type: functional; outline: as §1
Candida albicans [4] = assay: […] Evaluation of minimum inhibitory concentration against Candida albicans 406; type: functional; outline: as §2
Trichophyton benhamiae = assay: In vitro evaluation of minimum inhibitory concentration against Trichophyton mentagrophytes 23; type: functional, Arthroderma benhamiae; conditions: Trichophyton benhamiae; read-out: MIC; outline: as §2
Candida parapsilosis [5] = assay: Evaluation of In vitro antifungal activity against Candida parapsilosis ATCC 22019 by broth macro dilution method; type: functional; conditions: Lodderomyces parapsilosis; outline: as §1
Kluyveromyces marxianus [6] = assay: Evaluation of In vitro antifungal activity against yeasts by broth macro dilution method; type: functional; outline: as §1
Candida parapsilosis [7] = assay: Evaluation of In vitro antifungal activity against Candida parapsilosis ATCC 141095 by broth macro dilution method; type: functional; conditions: Lodderomyces parapsilosis; outline: as §1
Candida albicans [8] = assay: Evaluation of In vitro antifungal activity against Candida albicans 406 by broth macro dilution method; type: functional; outline: as §1
Trichophyton rubrum = assay: In vitro evaluation of minimum inhibitory concentration against Trichophyton rubrum 90; type: functional; conditions: Trichophyton rubrum; read-out: MIC; outline: as §2
Candida albicans [9] = assay: Evaluation of In vitro antifungal activity against Candida albicans 31 by broth macro dilution method; type: functional; outline: as §1
Candida parapsilosis [10] = assay: Evaluation of In vitro antifungal activity against Candida parapsilosis C74 by broth macro dilution method; type: functional; conditions: Lodderomyces parapsilosis; outline: as §1
Microsporum canis = assay: In vitro evaluation of minimum inhibitory concentration against Microsporum canis 47; type: functional; conditions: Microsporum canis; read-out: MIC; outline: as §2
Nakaseomyces glabratus [11] = assay: In vitro evaluation of minimum inhibitory concentration against Torulopsis glabrata 78; type: functional; conditions: Nakaseomyces glabratus; read-out: MIC; outline: as §2
Kluyveromyces marxianus [12] = assay: In vitro evaluation of minimum inhibitory concentration against Candida pseudotropicalis 13; type: functional; conditions: Kluyveromyces marxianus; read-out: MIC; outline: as §2
Pichia kudriavzevii [13] = assay: Evaluation of In vitro antifungal activity against Candida krusei C64 by broth macro dilution method; type: functional; outline: as §1
Candida parapsilosis [14] = assay: Evaluation of In vitro antifungal activity against Candida parapsilosis 2.07 by broth macro dilution method; type: functional; conditions: Lodderomyces parapsilosis; outline: as §1
Candida albicans [15] = assay: […] Evaluation of minimum inhibitory concentration against Candida albicans 60; type: functional; outline: as §2
Aspergillus fumigatus = assay: In vitro evaluation of minimum inhibitory concentration against Aspergillus fumigatus 33; type: functional; conditions: Aspergillus fumigatus; read-out: MIC; outline: as §2
Candida albicans [16] = assay: Evaluation of In vitro antifungal activity against Candida albicans C56 by broth macro dilution method; type: functional; outline: as §1
Candida albicans [17] = assay: Evaluation of In vitro antifungal activity against Candida albicans C52 by broth macro dilution method; type: functional; outline: as §1
Candida albicans [18] = assay: Evaluation of In vitro antifungal activity against Candida albicans 2.01 by broth macro dilution method; type: functional; outline: as §1
Candida tropicalis [19] = assay: Evaluation of In vitro antifungal activity against Candida tropicalis 50 by broth macro dilution method; type: functional; outline: as §1
Candida tropicalis [20] = assay: In vitro evaluation of minimum inhibitory concentration against Candida tropicalis 2.11; type: functional; conditions: Candida tropicalis; read-out: MIC; outline: as §2
Candida parapsilosis [21] = assay: Evaluation of In vitro antifungal activity against Candida parapsilosis C292 by broth macro dilution method; type: functional; conditions: Lodderomyces parapsilosis; outline: as §1
Kluyveromyces marxianus [22] = assay: Evaluation of In vitro antifungal activity against Candida pseudotropicalis ATCC 28838 by broth macro dilution method; type: functional; outline: as §1
[23] = system: Meyerozyma guilliermondii; assay: Evaluation of In vitro antifungal activity against Candida guilliermondii 26 by broth macro dilution method; type: functional; outline: as §1
Cryptococcus neoformans [24] = assay: Evaluation of In vitro antifungal activity against Cryptococcus neoformans 74 by broth macro dilution method; type: functional; outline: as §1
[25] = system: Meyerozyma guilliermondii; assay: In vitro evaluation of minimum inhibitory concentration against Candida guilliermondii 26; type: functional; conditions: Meyerozyma guilliermondii; read-out: MIC; outline: as §2
Nannizzia gypsea = assay: In vitro evaluation of minimum inhibitory concentration against Microsporum gypseum 22; type: functional; conditions: Nannizzia gypsea; read-out: MIC; outline: as §2
Candida albicans [26] = assay: Evaluation of In vitro antifungal activity against Candida albicans 60 by broth macro dilution method
Candida albicans [27] = assay: Evaluation of In vitro antifungal activity against Candida albicans ATCC 10231 by broth macro dilution method; type: functional; outline: as §1
Pichia kudriavzevii [28] = assay: In vitro evaluation of minimum inhibitory concentration against Candida krusei 70; type: functional; conditions: Pichia kudriavzevii; read-out: MIC; outline: as §2
Candida albicans [29] = assay: In vitro evaluation of minimum inhibitory concentration against Candida albicans 76; type: functional; conditions: Candida albicans; read-out: MIC; outline: as §2
Candida tropicalis [30] = assay: Evaluation of In vitro antifungal activity against Candida tropicalis 2.11 by broth macro dilution method; type: functional; outline: as §1
Aspergillus niger = assay: In vitro evaluation of minimum inhibitory concentration against Aspergillus niger 18; type: functional; conditions: Aspergillus niger; read-out: MIC; outline: as §2
Candida albicans [31] = assay: Evaluation of In vitro antifungal activity against Candida albicans 76 by broth macro dilution method; type: functional; outline: as §1
Nakaseomyces glabratus [32] = assay: Evaluation of In vitro antifungal activity against Torulopsis glabrata 78 by broth macro dilution method; type: functional; outline: as §1
Candida albicans [33] = assay: Evaluation of […] antifungal activity against Candida albicans 60 by broth macro dilution method; type: functional; outline: as §1
Rhodotorula mucilaginosa = assay: In vitro evaluation of minimum inhibitory concentration against Rhodotorula rubra 16; type: functional; conditions: Rhodotorula mucilaginosa; read-out: MIC; outline: as §2

CC(=O)N1CCN(c2ccc(OC[C@H]3CO[C@](Cn4ccnc4)(c4ccc(Cl)cc4Cl)O3)cc2)CC1 [KETOCONAZOLE]
MFC (Pichia kudriavzevii [1]): 4 µg/mL (≈ 7.53 µM) | MIC (Pichia kudriavzevii [1]): 2 µg/mL (≈ 3.76 µM) | MIC (Aspergillus flavus): 2.5 µg/mL (≈ 4.7 µM) | MIC (Candida parapsilosis [2]): 0.07 µg/mL (≈ 0.132 µM) | MFC (Cryptococcus neoformans [3]): 16 µg/mL (≈ 30.1 µM) | MIC (Cryptococcus neoformans [3]): 2 µg/mL (≈ 3.76 µM) | MIC (Candida albicans [4]): < 0.03 µg/mL | MIC (Trichophyton benhamiae): 5 µg/mL (≈ 9.41 µM) | MFC (Candida parapsilosis [5]): 4 µg/mL (≈ 7.53 µM) | MIC (Candida parapsilosis [5]): 0.063 µg/mL (≈ 0.119 µM) | MIC (Kluyveromyces marxianus [6]): 0.063 µg/mL (≈ 0.119 µM) | MFC (Candida parapsilosis [7]): 16 µg/mL (≈ 30.1 µM) | MIC (Candida parapsilosis [7]): 0.5 µg/mL (≈ 0.941 µM) | MFC (Candida albicans [8]): > 16 µg/mL | MIC (Candida albicans [8]): 0.063 µg/mL (≈ 0.119 µM) | MIC (Trichophyton rubrum): 1.25 µg/mL (≈ 2.35 µM) | MFC (Candida albicans [9]): > 16 µg/mL | MIC (Candida albicans [9]): < 0.031 µg/mL | MFC (Candida parapsilosis [10]): 0.25 µg/mL (≈ 0.47 µM) | MIC (Candida parapsilosis [10]): 0.063 µg/mL (≈ 0.119 µM) | MIC (Microsporum canis): 2.5 µg/mL (≈ 4.7 µM) | MIC (Nakaseomyces glabratus [11]): 1.25 µg/mL (≈ 2.35 µM) | MIC (Kluyveromyces marxianus [12]): 10 µg/mL (≈ 18.8 µM) | MFC (Pichia kudriavzevii [13]): 8 µg/mL (≈ 15.1 µM) | MIC (Pichia kudriavzevii [13]): 2 µg/mL (≈ 3.76 µM) | MFC (Candida parapsilosis [14]): > 16 µg/mL | MIC (Candida parapsilosis [14]): 0.063 µg/mL (≈ 0.119 µM) | MIC (Candida albicans [15]): < 0.03 µg/mL | MIC (Aspergillus fumigatus): 5 µg/mL (≈ 9.41 µM) | MFC (Candida albicans [16]): > 16 µg/mL | MIC (Candida albicans [16]): < 0.031 µg/mL | MFC (Candida albicans [17]): > 16 µg/mL | MIC (Candida albicans [17]): < 0.031 µg/mL | MFC (Candida albicans [18]): > 16 µg/mL | MIC (Candida albicans [18]): 0.063 µg/mL (≈ 0.119 µM) | MFC (Candida tropicalis [19]): > 16 µg/mL | MIC (Candida tropicalis [19]): 2 µg/mL (≈ 3.76 µM) | MIC (Candida tropicalis [20]): 2.5 µg/mL (≈ 4.7 µM) | MFC (Candida parapsilosis [21]): 16 µg/mL (≈ 30.1 µM) | MIC (Candida parapsilosis [21]): 0.125 µg/mL (≈ 0.235 µM) | MFC (Kluyveromyces marxianus [22]): > 16 µg/mL | MFC [23]: 4 µg/mL (≈ 7.53 µM) | MIC [23]: 0.125 µg/mL (≈ 0.235 µM) | MFC (Cryptococcus neoformans [24]): 1 µg/mL (≈ 1.88 µM) | MIC (Cryptococcus neoformans [24]): < 0.031 µg/mL | MIC [25]: < 0.03 µg/mL | MIC (Nannizzia gypsea): 0.63 µg/mL (≈ 1.19 µM) | MFC (Candida albicans [26]): > 16 µg/mL | MFC (Candida albicans [27]): > 16 µg/mL | MIC (Candida albicans [27]): 0.063 µg/mL (≈ 0.119 µM) | MIC (Pichia kudriavzevii [28]): 1.25 µg/mL (≈ 2.35 µM) | MIC (Candida albicans [29]): 0.15 µg/mL (≈ 0.282 µM) | MFC (Candida tropicalis [30]): 8 µg/mL (≈ 15.1 µM) | MIC (Candida tropicalis [30]): 0.25 µg/mL (≈ 0.47 µM) | MIC (Aspergillus niger): 40 µg/mL (≈ 75.3 µM) | MFC (Candida albicans [31]): > 16 µg/mL | MIC (Candida albicans [31]): < 0.031 µg/mL | MFC (Nakaseomyces glabratus [32]): > 16 µg/mL | MIC (Nakaseomyces glabratus [32]): 8 µg/mL (≈ 15.1 µM) | MIC (Candida albicans [33]): < 0.031 µg/mL | MIC (Rhodotorula mucilaginosa): 0.07 µg/mL (≈ 0.132 µM)
